Measured values taken from ChEMBL document CHEMBL5260843 (J Med Chem, 2019).
Active and inactive are the calls of the source. No cut-off for these calls is given here.

What was measured:
[1] = Metabolic stability in dog liver microsomes assessed as intrinsic clearance; format: ADME, Canis lupus familiaris, Microsome; settings: read-out: CLH
[2] = system: MGC-803; assay: Induction of ROS generation in human MGC-803 cells at 3 uM incubated for 24 hrs by DCFH-DA staining based flow cytometry analysis (reference value: 2.2%); format: functional
[3] = system: KYSE-70; assay: Induction of p27 accumulation in human KYSE-70 cells incubated for 24 hrs by Western blot analysis; format: functional, cell-based; settings: dose 0.3-10 µM
Procedure, shortened: (§1)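 Cells in 6-well plates were exposed to compound for 24 h. MGC-803 were grown in DMEM and KYSE70 in RPMI 1640, both with 10% FBS at 37 °C and 5% CO2. Lysates were made in RIPA with protease inhibitors and quantified by BCA. 30 μg protein was run on 8% SDS-PAGE and blotted to nitrocellulose. Primary antibodies were applied overnight at 4 °C, then HRP secondaries, with ECL and film detection. GAPDH was the loading control. Run three times.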

[4] = target: Cullin-4A (Homo sapiens) (UniProt Q13619); assay: Inhibition of cullin4A neddylation in human KYSE-70 cells at 0.3 to 10 uM incubated for 24 hrs by Western blot analysis; format: cell-based; settings: KYSE-70 cell line, dose 0.3-10 µM; procedure, shortened: as §1
[5] = Metabolic stability in rat liver microsomes assessed as half life; format: ADME, Microsome
[6] = target: Tyrosine-protein kinase BTK (Homo sapiens) (UniProt Q06187); assay: Inhibition of N-terminal GST-tagged full length human BTK (2 to 659 residues) expressed in Sf21 insect cells using 5-FAM-EAIYAAPFAKKK as substrate at 10 uM incubated for 60 mins relative to control
Procedure, shortened: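 Mobility-shift kinase assay with BTK at 5 nM, 3 μM 5-FAM peptide and 90 μM ATP. Buffer was 50 mM HEPES pH 7.5, 0.0015% Brij-35, 10 mM MgCl2 and 2 mM DTT. Reactions ran 60 min at 28 °C and were stopped with EDTA. Substrate conversion was read on Caliper and converted to % inhibition.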

[7] = system: MGC-803; assay: Inhibition of cullin2 neddylation in UBC/DCN1 overactivated human MGC-803 cells at 0.3 to 10 uM incubated for 24 hrs by Western blot analysis; format: cell-based; settings: dose 0.3-10 µM; procedure, shortened: as §1
[8] = system: Epidermal growth factor receptor (Homo sapiens), P00533 [L858R]; assay: Inhibition of human EGFR L858R mutant (669 to 1210 residues) expressed in Sf21 insect cells using 5-FAM-EEPLYWSFPAKKK-CONH2 as substrate at 10 uM incubated for 30 mins relative to control
[9] = system: KYSE-70; assay: Upregulation of NRF2 protein expression in human KYSE-70 cells incubated for 24 hrs by Western blot analysis; format: functional, cell-based; settings: dose 0.3-10 µM
Procedure, shortened: (§2)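 Cells were grown at 37 °C in 5% CO2 with 10% FBS, MGC-803 in DMEM and KYSE70 in RPMI 1640. They were exposed to the indicated compound concentrations for 24 h, then lysed in RIPA with protease inhibitors and quantified by BCA. 30 μg of protein was run on 8% SDS-PAGE and blotted to nitrocellulose. Primary antibody was applied overnight at 4 °C, with HRP secondary and ECL film detection. GAPDH served as the loading control; the experiment was done three times.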

[10] = system: MGC-803; assay: Induction of ROS generation in human MGC-803 cells at 0.3 uM incubated for 24 hrs by DCFH-DA staining based flow cytometry analysis (reference value: 2.2%); format: functional
[11] = target: CDK9/cyclin T1 (Homo sapiens) (UniProt O60563+P50750); assay: Inhibition of C-terminal His6 tagged full length recombinant human CDK9/full length human Cyclin T1 expressed in baculovirus infected Sf21 cells using 5-FAM-ACSYSPTSPSYSPTSPSYSPTSPSKK as substrate at 10 uM incubated for 60 mins in presence of ATP relative to control
Procedure, shortened: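 CDK/cyclin complexes were assayed with 3 μM 5-FAM peptide substrate. ATP was 20 μM for CDK1, 30 μM for CDK2, 280 μM for CDK4, 800 μM for CDK6 and 10 μM for CDK9. Buffer was 50 mM HEPES pH 7.5, 0.0015% Brij-35, 10 mM MgCl2 and 2 mM DTT. Reactions ran 60 min at 28 °C and were stopped with EDTA. Caliper conversion values were converted to % inhibition.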

[12] = Metabolic stability in rat liver microsomes assessed as intrinsic clearance; format: ADME, Microsome; settings: read-out: CLH
[13] = system: MGC-803; assay: Upregulation of NRF2 protein expression in human MGC-803 cells incubated for 24 hrs by Western blot analysis; format: functional, cell-based; settings: dose 1-10 µM; procedure, shortened: as §2
[14] = system: MGC-803; assay: Induction of ROS generation in human MGC-803 cells at 1 uM incubated for 24 hrs by DCFH-DA staining based flow cytometry analysis (reference value: 2.2%); format: functional
[15] = target: Cullin-1 (Homo sapiens) (UniProt Q13616); assay: Inhibition of cullin1 neddylation in UBC/DCN1 overactivated human MGC-803 cells at 10 uM incubated for 24 hrs by Western blot analysis; format: cell-based; procedure, shortened: as §1
Sequence of Cullin-1 (Homo sapiens) (Q13616 whole entry): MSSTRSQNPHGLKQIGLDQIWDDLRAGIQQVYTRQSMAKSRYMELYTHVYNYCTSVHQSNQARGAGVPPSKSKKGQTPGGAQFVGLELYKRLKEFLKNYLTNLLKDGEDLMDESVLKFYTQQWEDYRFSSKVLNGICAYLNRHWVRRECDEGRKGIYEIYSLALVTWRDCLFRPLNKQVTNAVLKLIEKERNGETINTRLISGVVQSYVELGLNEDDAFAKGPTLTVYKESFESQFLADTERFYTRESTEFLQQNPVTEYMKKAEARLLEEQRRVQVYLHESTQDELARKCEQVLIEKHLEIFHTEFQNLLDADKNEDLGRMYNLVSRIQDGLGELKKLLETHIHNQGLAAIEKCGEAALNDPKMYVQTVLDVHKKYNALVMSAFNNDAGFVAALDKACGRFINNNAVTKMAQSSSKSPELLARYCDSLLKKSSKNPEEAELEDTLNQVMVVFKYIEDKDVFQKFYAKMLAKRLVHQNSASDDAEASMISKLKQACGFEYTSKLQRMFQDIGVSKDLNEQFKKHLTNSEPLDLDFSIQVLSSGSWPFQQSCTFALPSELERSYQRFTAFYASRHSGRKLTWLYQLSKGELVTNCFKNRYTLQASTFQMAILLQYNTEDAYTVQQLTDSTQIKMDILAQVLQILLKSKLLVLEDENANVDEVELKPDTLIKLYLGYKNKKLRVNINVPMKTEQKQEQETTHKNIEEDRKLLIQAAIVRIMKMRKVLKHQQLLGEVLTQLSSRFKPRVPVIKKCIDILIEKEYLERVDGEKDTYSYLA

Sequence of Tyrosine-protein kinase BTK (Homo sapiens) (Q06187 whole entry, the tested form may be a part): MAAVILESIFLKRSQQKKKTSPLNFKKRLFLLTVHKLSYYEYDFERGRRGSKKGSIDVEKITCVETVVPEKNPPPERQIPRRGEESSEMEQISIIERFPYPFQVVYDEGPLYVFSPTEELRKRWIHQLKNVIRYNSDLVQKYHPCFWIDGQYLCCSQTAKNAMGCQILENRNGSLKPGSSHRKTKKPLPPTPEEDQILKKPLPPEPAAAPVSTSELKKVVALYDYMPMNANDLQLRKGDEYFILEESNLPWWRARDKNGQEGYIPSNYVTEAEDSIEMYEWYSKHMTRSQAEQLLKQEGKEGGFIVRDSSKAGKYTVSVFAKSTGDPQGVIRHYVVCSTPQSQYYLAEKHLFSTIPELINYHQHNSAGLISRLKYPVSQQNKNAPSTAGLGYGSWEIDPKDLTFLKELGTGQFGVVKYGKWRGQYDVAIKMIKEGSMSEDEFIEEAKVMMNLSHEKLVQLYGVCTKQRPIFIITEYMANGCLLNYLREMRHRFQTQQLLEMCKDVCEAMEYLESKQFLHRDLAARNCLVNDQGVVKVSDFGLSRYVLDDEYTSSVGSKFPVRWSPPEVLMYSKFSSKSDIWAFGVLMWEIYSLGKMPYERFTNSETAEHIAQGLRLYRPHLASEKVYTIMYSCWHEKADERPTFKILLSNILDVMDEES
Sequence of Cullin-4A (Homo sapiens) (Q13619 whole entry): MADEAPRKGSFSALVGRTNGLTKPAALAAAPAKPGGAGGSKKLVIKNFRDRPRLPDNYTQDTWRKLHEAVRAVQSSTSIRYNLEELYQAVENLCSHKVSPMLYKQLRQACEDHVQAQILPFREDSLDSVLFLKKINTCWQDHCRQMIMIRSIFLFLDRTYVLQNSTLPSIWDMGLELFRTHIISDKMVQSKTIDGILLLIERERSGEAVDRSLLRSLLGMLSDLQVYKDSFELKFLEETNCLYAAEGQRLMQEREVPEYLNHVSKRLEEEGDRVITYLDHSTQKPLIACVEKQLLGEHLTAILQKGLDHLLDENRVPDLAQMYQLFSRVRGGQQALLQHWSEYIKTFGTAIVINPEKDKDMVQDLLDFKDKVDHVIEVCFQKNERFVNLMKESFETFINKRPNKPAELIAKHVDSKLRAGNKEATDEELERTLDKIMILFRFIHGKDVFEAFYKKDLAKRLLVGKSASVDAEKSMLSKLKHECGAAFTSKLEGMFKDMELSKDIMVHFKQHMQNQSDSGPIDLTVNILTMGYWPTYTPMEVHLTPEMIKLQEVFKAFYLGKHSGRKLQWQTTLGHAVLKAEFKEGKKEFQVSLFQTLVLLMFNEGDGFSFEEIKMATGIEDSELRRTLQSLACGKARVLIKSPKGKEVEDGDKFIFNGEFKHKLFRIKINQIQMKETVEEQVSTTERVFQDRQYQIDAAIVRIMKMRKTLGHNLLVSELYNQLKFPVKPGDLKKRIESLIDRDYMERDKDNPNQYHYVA
Sequence of Epidermal growth factor receptor (Homo sapiens), P00533 [L858R] (P00533 whole entry L858R, the tested form may be a part): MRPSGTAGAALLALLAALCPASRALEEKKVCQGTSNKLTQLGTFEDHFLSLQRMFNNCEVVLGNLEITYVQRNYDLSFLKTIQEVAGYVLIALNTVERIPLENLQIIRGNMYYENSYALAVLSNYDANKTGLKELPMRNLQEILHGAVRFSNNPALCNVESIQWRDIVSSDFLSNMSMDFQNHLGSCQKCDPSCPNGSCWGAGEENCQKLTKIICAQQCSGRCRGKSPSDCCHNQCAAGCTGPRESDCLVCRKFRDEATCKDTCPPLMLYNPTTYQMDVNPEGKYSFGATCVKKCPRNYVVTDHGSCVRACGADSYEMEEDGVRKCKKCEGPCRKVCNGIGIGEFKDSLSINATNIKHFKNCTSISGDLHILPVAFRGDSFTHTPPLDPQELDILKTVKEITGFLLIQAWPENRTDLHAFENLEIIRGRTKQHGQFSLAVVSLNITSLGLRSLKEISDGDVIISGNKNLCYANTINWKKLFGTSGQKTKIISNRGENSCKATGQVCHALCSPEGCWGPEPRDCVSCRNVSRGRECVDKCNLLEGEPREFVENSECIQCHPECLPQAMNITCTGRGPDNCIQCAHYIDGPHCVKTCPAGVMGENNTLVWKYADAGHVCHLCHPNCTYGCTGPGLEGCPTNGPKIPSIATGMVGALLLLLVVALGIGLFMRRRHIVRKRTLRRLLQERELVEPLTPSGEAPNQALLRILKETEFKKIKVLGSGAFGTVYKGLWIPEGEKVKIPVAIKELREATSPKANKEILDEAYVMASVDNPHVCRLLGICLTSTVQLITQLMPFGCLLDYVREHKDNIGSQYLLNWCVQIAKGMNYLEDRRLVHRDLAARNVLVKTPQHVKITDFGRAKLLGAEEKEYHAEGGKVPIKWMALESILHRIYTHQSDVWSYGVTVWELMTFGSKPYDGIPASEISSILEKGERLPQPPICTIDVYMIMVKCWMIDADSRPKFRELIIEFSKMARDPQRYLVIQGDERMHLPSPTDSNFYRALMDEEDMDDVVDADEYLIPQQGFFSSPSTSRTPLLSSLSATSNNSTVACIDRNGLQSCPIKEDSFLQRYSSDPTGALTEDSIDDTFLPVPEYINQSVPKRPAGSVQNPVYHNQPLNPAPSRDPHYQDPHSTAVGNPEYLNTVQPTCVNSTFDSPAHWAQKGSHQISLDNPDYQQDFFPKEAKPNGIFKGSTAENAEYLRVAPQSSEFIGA

CLint scaled [1]: 691 mL/min/kg
inhibition [4]: inactive
half-life [5]: < 5 min
inhibition [6]: 13.6%
inhibition [8]: -0.6%
inhibition [11]: -8.4%
CLint scaled [12]: 497 mL/min/kg
inhibition [15]: Active
Structure (SMILES): Cc1cc(Sc2nnnn2CCN(C)C)n2nc(SCc3ccc(Cl)cc3)nc2n1.Cl
Activity [2]: 2.6%
Activity [3]: Dose-Dependent Effect
inhibition [7]: inactive
Activity [9]: Dose-Dependent Effect
Activity [10]: 2.8%
Activity [13]: Dose-Dependent Effect
Activity [14]: 3.8%
